Test: Toxicity liver stage against HepG2, at 10uM
Type: cell-based
Design: test concentration 10 uM, cell line HepG2-A16-CD81EGFP
Settings: human, HepG2-A16-CD81EGFP cells; read-out: INHIBITION
In short: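 Uninfected HepG2-A16-CD81EGFP cells, 3 × 10^3 per well, 1536-well, plated on prespotted compound at 10 μM final, parasite-free screening media added to match infected plates; puromycin 10 μM positive, DMSO 0.5% negative; run in parallel with 48 h PbLuc assay at 37 °C, 5% CO2; viability by CellTiter-Glo luminescence, normalized to controls.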

Row | SMILES | cytotoxicity at 10 µM [%]
1 | Cc1cccc2c1nc1n2[C@@H](CNC(=O)c2ccncc2)COC1 | 3.04
2 | COCCn1c(-c2cccc(OC)c2)cnc1NC(=O)NC(C)C | 4.04
3 | Cc1ccc2oc(SCC(N)=O)nc2n1 | 9.65
4 | Cc1ccc(Cl)cc1NCc1nc2[nH]c(C)c(C)c(=O)n2n1 | -4.96
5 | Cc1ccc(CN2CC(O)CN(C(=O)OCC(C)C)CC2=O)cc1 (centres undefined) | -3.09
6 | CSc1nsc(SCC(=O)c2cc3c(cc2Cl)NC(=O)C3)n1 | 5.13
7 | CCOC(=O)Cn1c(=O)nc(N)c2c(-c3ccc(OC)cc3)csc21 | -33.2
8 | CCCS(=O)(=O)N1CCOC2(CCCN(c3ccc(C)nn3)C2)C1 (centres undefined) | 2.08
9 | COCCNC(=O)[C@@H]1CCO[C@@H]2CCN(Cc3cnn(C)c3)C[C@@H]21 | 0.341
10 | Cc1nn(C)cc1S(=O)(=O)NCC(C)Cn1cc(Cl)cn1 (centres undefined) | 0.197
11 | Cc1nn(C)cc1C(=O)NCc1csc(C2CC2)n1 | -4.1
12 | c1cc(C2CCN(c3cnccn3)CC2)ccn1 | 3.94
13 | CN(C)Cc1cccc(-c2cccnc2C(=O)NCC2CC2)c1 | 1.59
14 | Cc1cc2ccncc2n1CC1(O)CCN(C(=O)c2ccccn2)CC1 | 0.166
15 | CC(C)=CCCC1(C)C=Cc2c(cc(C)n(CC(=O)O)c2=O)O1 (centres undefined) | -2.72
16 | CS(=O)(=O)c1cncnc1C1CCCN(C(=O)Cc2ccccc2F)C1 (centres undefined) | 2.72
17 | CN(C)[C@@H]1CN(C(=O)c2cc3ccc(F)cc3[nH]2)C[C@H]1O | 1.05
18 | COc1ccc(-c2cc(C(=O)NCCCn3ccnc3C)n(C)n2)cc1 | -6.67
19 | COCCN1CCCC(c2ncc(C(=O)N3CCOCC3)c(C)n2)C1 (centres undefined) | 0.893
20 | CC(C)Nc1nc(O)cc(C2CC(=O)N(Cc3ccccc3)C2)n1 (centres undefined) | -28.5
21 | CN1CCOC(C)(C(=O)N2CCSCC2)C1 (centres undefined) | -9.71
22 | O=C(C1CCN(c2cccnn2)C1)N1CCOCC1 (centres undefined) | -25.4
23 | Cc1cc(N2CC(c3n[nH]c4nccnc34)C2)ncn1 | -11.2

Row | SMILES | cytotoxicity at 10 µM [%]
24 | CC(C)C(=O)NC1CCCc2nc(N3CCOCC3)ncc21 (centres undefined) | 10.2
25 | COCC(=O)N1CCCC1c1cc(Nc2nnc(C)s2)nc(C)n1 (centres undefined) | -6.15
26 | Cc1cc(NCCSc2nccn2C)n2ncnc2n1 | 17.5
27 | CC(=O)N1CCCc2cc(Nc3nccn(C)c3=O)ccc21 | -49.4
28 | Brc1cnc(NCCCOC2CCOCC2)nc1 | -5.2
29 | O=C(NCc1ccc(-n2cncn2)nc1)c1cc[nH]n1 | -7.45
30 | O=c1[nH]c(C2CCOC2)nc2ccc(Br)cc12 (centres undefined) | 7.85
31 | CC1CN(C)CCN1C(=O)c1cccn1Cc1cccnc1 (centres undefined) | -13.5
32 | O=C(O)CC(NC(=O)CCCc1cccs1)c1ccc(F)cc1 (centres undefined) | -2.99
33 | COc1ccc(N2CCC(NCc3csc(C(C)C)n3)CC2)cc1 | -15.9
34 | O[C@@H]1Cc2ccccc2[C@@H]1Nc1ncccc1F | 13.3
35 | NC(=O)C1=NN2C(=NS(=O)(=O)c3ccccc32)N1 | 7.58
36 | O=C(NCc1ccccc1Cn1ccnc1)N1CCOCC1 | 0.84
37 | Cn1ccnc1CNC(=O)Nc1ccc(OC2CCC2)c(F)c1 | -4.92
38 | COCc1nccc(C2CCCN(Cc3cccc(C#N)c3)C2)n1 (centres undefined) | 18.7
39 | Cc1ccc(N2CCCC(N(C)Cc3c(C)noc3C)C2)nn1 (centres undefined) | -14
40 | O=C(NCCc1ccc(F)cc1)NC1CCCc2c1cnn2CCO (centres undefined) | -3.46
41 | Cc1cc(C)n(-c2ccccc2NC(=O)NCCCN(C)S(C)(=O)=O)n1 | -4.01
42 | COc1ccc(-c2nnc(SC(C)C(N)=O)[nH]2)c(OC)c1 (centres undefined) | -15
43 | CCN1CCCN(c2ncccc2C(=O)N2CCCCC2)CC1 | -5.1
44 | CCN(Cc1cccc(F)c1)S(=O)(=O)N1CCOCC1 | -1.71
45 | CNS(=O)(=O)c1cc(C(=O)NC2COc3ccccc32)cc(C)c1C (centres undefined) | -1.51
46 | CCC(CNC1CCN(C(=O)N(C)C)CC1)Oc1ccccc1C (centres undefined) | 3.98

Row | SMILES | cytotoxicity at 10 µM [%]
47 | CN(C)CCN(Cc1ccccc1)C(=O)C1=NNC(=O)CC1 | -6.49
48 | O=C(C1CSc2ccccc2O1)N1CCN(CCO)CC1 (centres undefined) | -6.29
49 | COCC(=O)NCCSCCOc1cccc(Br)c1 | -9.2
50 | CS(=O)(=O)c1nccn1Cc1ccc(OC(F)F)cc1 | -0.627
51 | CS(=O)(=O)CCN(CCCO)C1CCc2ccccc21 (centres undefined) | 7.37
52 | O=C(Nc1ccccc1N1CCOC1=O)N1CCc2sccc2C1 | -5.55
53 | CCn1nc2c(cc1=O)CN(CC(=O)Nc1nccs1)CC2 | -4.74
54 | O=C(CCC1CCCO1)NCCc1ccccn1 (centres undefined) | -43.2
55 | O=C(CCn1c(=O)oc2ccccc21)NCC(O)c1ccc(Cl)cc1 (centres undefined) | -1.25
56 | O=C(Cc1ccccc1)NCCNS(=O)(=O)C1CCCCC1 | -1.95
57 | CC1c2ccsc2CCN1Cc1cc2c(cc1O)OCO2 (centres undefined) | 11.7
58 | Cn1cc(C(C)(O)CNc2ccc(C(F)(F)F)cn2)cn1 (centres undefined) | -44.3
59 | Cc1cc(C)n(CC2CCCN2C(=O)Cc2cn3ccsc3n2)n1 (centres undefined) | -12.5
60 | Cc1nn(C)c(N(C)C)c1CNCc1cccc(CN(C)C(C)C)c1 | 11.4
61 | c1cnn(CC2CCCCN2c2ncnc3sccc23)c1 (centres undefined) | 9.48
62 | Cc1nnc(C(C)NCC2(c3ccc(Cl)cc3)CCCC2)o1 (centres undefined) | 8.29
63 | Cc1nc(C2CCCN(C(=O)c3scnc3C)C2)no1 (centres undefined) | -3.18
64 | CN(CCn1nc2ccccn2c1=O)CC(=O)N1CCCC1 | 7.08
65 | COCCCN(CCOC)C(=O)Nc1ccccc1Br | 5.86
66 | Cc1ccc2c(n1)N(CCN(C)C)CCN(C(=O)N1CCOCC1)C2 | -73.1
67 | C[C@H]1CN(C(=O)c2ccc[nH]2)C[C@@]12CCN(c1ccsc1)C2=O | -77.4
68 | Cn1cc(C2COC3(CCN(C(=O)c4ccc(F)cc4)CC3)C2)cn1 (centres undefined) | 8.31
69 | CCc1ccc(S(=O)(=O)N2CCC3(CC(C(=O)NC)=NO3)C2)cc1 (centres undefined) | -2.16

Row | SMILES | cytotoxicity at 10 µM [%]
70 | CC(=O)Nc1ccc(Cl)c(C(=O)N(C)C(C)c2ccon2)c1 (centres undefined) | -48.7
71 | c1cc2c(cc1-c1noc3c1CN(C1CCSC1)CC3)OCO2 (centres undefined) | -16.9
72 | COc1ccccc1-c1ncc(CN2CCC3(CCN(C)C3)CC2)cn1 | 3.92
73 | CC(C)CS(=O)(=O)CCNC(=O)Nc1cccc2ncccc12 | -11
74 | O=C(CN1CCCC1=O)NCc1cccnc1Oc1ccc(F)c(F)c1 | 1.87
75 | O=C(O)[C@@]12CN(c3cnccn3)C[C@@H]1CN(C1CCOCC1)C2 | 1.92
76 | CCCN1CCC(N2CCN(c3cccc(C)n3)CC2)CC1 | -10.8
77 | Cc1cn(Cc2nc(CC(C)C)nn2-c2ccccn2)c(=O)[nH]c1=O | -8.66
78 | CN(C)CCCN1CC2(CCN(C(=O)C3(C)CCCCO3)CC2)OC1=O (centres undefined) | -8.76
79 | C=C(C)COc1cccc(C(=O)N(CC)Cc2noc(C)n2)c1 | -4.15
80 | CC(=O)N1CCc2c(nc(N(C)C)nc2NCCCn2ccnc2)C1 | -7.28
81 | Cc1ccsc1-c1nccn1CCN1CCCCC1CO (centres undefined) | -8.11
82 | CC(C)N1CCCn2nc(C(=O)NCCc3c[nH]cn3)cc2C1 | 14.2
83 | C/C=C(\C)CN1C[C@H](NC(=O)CN2CCCC2=O)[C@@H](c2ccc(C)o2)C1 | 10.8
84 | Cc1cc(N2CCC(c3nnc(CN(C)C)n3C3CC3)CC2)ccn1 | 7.57
85 | COCc1nc(CNC2CCSCC2)no1 | -9.87
86 | CC(C)c1cc(NCC(O)c2ccc(F)cc2)n2nccc2n1 (centres undefined) | 0.255
87 | CCc1cnc(N2CCC(=O)N(CC3CC3)C(C(C)C)C2)nc1 (centres undefined) | -6.28
88 | COc1ccc(NC(=O)Cn2nc(C)c(C)cc2=O)cc1OC | -20.4
89 | CCc1nnc2n1CCN(C(=O)c1cc3ccccc3[nH]1)C2 | 4.38
90 | Cc1cc(C)n(CC2CN(CC(=O)NC(C3CC3)C3CC3)CCO2)n1 (centres undefined) | -0.544
91 | CC(C)c1nc(CN(C)C2CCCN(c3cccnn3)C2)no1 (centres undefined) | -9.92
92 | CCOc1ccc(Cl)c(C(=O)N2CCCSCC2)n1 | -4.03

Row | SMILES | cytotoxicity at 10 µM [%]
93 | COc1ccnc(N2CCN(C(=O)c3cccc(C#N)c3)CC2)n1 | -18.2
94 | c1csc(-c2noc(CNCCn3cccn3)n2)c1 | -8.21
95 | Cc1nc(CN(C)C2CCN(CC3CCC3)C2)no1 (centres undefined) | -8.19
96 | NC(=O)c1cc(C2CCCN(CCOCC3CC3)C2)n[nH]1 (centres undefined) | -11.5
97 | CN1CCN(c2cc(CNC(=O)c3cccnc3O)ccn2)CC1 | -5.42
98 | CCn1c(CN2CCN(C(=O)C3CCC3)CC2)nc2c(F)cccc21 | -3.78
99 | CC(C)C(=O)NC1CCCN(C(=O)c2cc(Cl)ccc2O)C1 (centres undefined) | -11.4
100 | Cc1nccc(-c2cccc(NCC(=O)N3CCNC3=O)c2)n1 | 1.9
101 | CC(=O)NCCNC(=O)CN1CCN(Cc2nccn2C)C(C)C1 (centres undefined) | -6.73
102 | O=C(CCCNC(=O)C1CC1)Nc1cnn(-c2ccccc2Cl)c1 | -12.3
103 | Cn1ccc(C(=O)NC2CCN(c3ncccn3)CC2)cc1=O | -7.32
104 | CC(O)CN1CCN(C(=O)c2ccc(Cn3cccc3)cc2)CC1 (centres undefined) | -5.75
105 | CC(NC(=O)CCCOc1ccccc1)c1nnc2n1CCCCC2 (centres undefined) | -9.51
106 | c1cc(NCc2ccncc2)nc(C2CCCNC2)c1 (centres undefined) | -1.83
107 | O=C(CC1CC1)N[C@@H]1CN(Cc2ccccn2)C[C@@H]2CCCO[C@@H]21 | 6.09
108 | Cn1cc(CN2CCCC3(CCCCN3S(C)(=O)=O)C2)cn1 (centres undefined) | -76.3
109 | O=C1COC2(CCN(Cc3cccnc3)CC2)CN1 | 2.78
110 | Cc1ccc(CNCC2Cn3nnc(-c4cccc(F)c4)c3CO2)o1 (centres undefined) | -0.617
111 | COCCN1CCc2cc(C(=O)N(C)C)c(NC(C)C)nc2CC1 | -3.91
112 | CCOCC1CN(Cc2cnn(C)c2)Cc2nn(C)cc21 (centres undefined) | 2.37
113 | Cc1ncnc2c1CCN(CC1CCOC1)CC2 (centres undefined) | -67.2
114 | O=C(NC[C@]12COC[C@H]1CN(Cc1ccncc1)C2)c1ccco1 | 8.75

Reference: ChEMBL document CHEMBL4513216, “Probing the Open Global Health Chemical Diversity Library for Multistage-Active Starting Points for Next-Generation Antimalarials” (ACS Infect Dis, 2020)
